Measured values reported in ChEMBL document CHEMBL2331340, “Novel antitumor indolizino[6,7-b]indoles with multiple modes of action: DNA cross-linking and topoisomerase I and II inhibition” (J Med Chem, 2013).
Blank lines part the entries; values can stand above or below the molecule they belong to. Active and inactive are the calls of the source. The calls are words filed in the database; no cut-off is given here.

Key:
[1] = biological target: T1, DNA topoisomerase 1 (Homo sapiens) (UniProt P11387); test: Inhibition of DNA topoisomerase 1 (unknown origin)-mediated relaxation of supercoiled pHOT DNA at 25 to 100 uM after 30 to 45 mins by agarose gel electrophoresis
T1 sequence (whole entry): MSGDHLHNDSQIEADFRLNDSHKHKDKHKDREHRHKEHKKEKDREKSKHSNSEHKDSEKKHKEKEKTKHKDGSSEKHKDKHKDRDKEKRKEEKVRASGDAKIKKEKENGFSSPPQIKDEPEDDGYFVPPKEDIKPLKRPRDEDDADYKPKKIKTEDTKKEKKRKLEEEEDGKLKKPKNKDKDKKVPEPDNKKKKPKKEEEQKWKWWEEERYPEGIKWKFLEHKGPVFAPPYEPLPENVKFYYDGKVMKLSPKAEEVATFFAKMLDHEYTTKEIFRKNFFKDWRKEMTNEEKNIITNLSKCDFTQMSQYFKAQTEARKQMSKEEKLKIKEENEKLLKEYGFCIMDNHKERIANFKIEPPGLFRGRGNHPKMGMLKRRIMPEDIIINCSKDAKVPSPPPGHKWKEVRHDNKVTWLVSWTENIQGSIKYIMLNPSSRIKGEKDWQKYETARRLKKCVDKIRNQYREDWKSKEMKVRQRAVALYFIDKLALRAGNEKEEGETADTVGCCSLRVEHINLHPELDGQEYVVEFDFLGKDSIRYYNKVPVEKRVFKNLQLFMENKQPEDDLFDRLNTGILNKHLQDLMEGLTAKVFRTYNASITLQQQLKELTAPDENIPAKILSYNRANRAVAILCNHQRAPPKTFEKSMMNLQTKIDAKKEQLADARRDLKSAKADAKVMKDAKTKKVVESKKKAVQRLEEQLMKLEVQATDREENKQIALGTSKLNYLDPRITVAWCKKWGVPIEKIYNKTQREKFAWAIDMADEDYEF
Summary of the method: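 Supercoiled pHOT DNA (200 ng) and compound in 10 mM Tris-HCl pH 7.9 with 1 mM EDTA at 37 °C. Reaction started with 1 unit topo I, run 30−45 min, stopped with 10% SDS. Products separated on 1% agarose at 50 V for 90 min and stained with ethidium bromide.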

Mus musculus [2] = test: Toxicity in nude mouse xenografted with human A549 cells assessed as body weight loss at 60 mg/kg, iv tid administered 2 days measured for 20 days; format: organism-based; parameters: dose 60 mg/kg, route intravenous; conditions: in vivo, 480 h
Mus musculus [3] = test: Toxicity in nude mouse xenografted with human HT-29 cells assessed as body weight loss at 60 mg/kg, iv tid administered 2 days measured for 20 days; format: organism-based; parameters: dose 60 mg/kg, route intravenous; conditions: in vivo, 480 h
A549 = test: Antitumor activity against human A549 cells xenografted in nude mouse assessed as tumor growth inhibition at 60 mg/kg, iv tid administered 2 days measured on day 20 relative to vehicle-treated control; format: functional; conditions: read-out: TGI
HT-29 [4] = test: Antitumor activity against human HT-29 cells xenografted in nude mouse assessed as tumor growth inhibition at 60 mg/kg, iv tid administered 2 days measured on day 22; format: functional, organism-based; parameters: dose 60 mg/kg
HT-29 [5] = test: Antitumor activity against human HT-29 cells xenografted in nude mouse assessed as tumor growth inhibition at 60 mg/kg, iv tid administered 2 days measured on day 20; format: functional, organism-based; parameters: dose 60 mg/kg
MX1 [6] = test: Cytotoxicity against human MX1 cells after 72 hrs by SRB assay; format: functional, cell-based; conditions: MX1, 72 h
PC-3 = test: Cytotoxicity against human PC3 cells after 72 hrs by Alamar blue assay; format: functional, cell-based; conditions: PC-3, 72 h
Summary of the method: (§1)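 Cells exposed to compound for 72 h, then Alamar blue added with a further 10−12 h at 37 °C and a spectrophotometric read. IC50 from six or seven concentrations by median-effect analysis; mean ± STDEV, n = 3. CL141T is a line derived from a patient lung tumor passaged as a SCID mouse xenograft.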

CCRF-CEM = test: Cytotoxicity against human CCRF-CEM cells after 72 hrs by XTT assay; format: functional, cell-based
Summary of the method: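 CCRF-CEM T-ALL cells incubated with compound for 72 h. XTT with phenazine methosulfate then added for 6 h at 37 °C, absorbance read at 450 and 630 nm. IC50 from six or seven concentrations by median-effect analysis; mean ± STDEV, n = 3.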

Escherichia coli = test: Induction of Escherichia coli pEGFP-N1 DNA interstrand cross-linking at 1 to 10 uM after 2 hrs by alkaline agarose gel shift assay
Summary of the method: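 Plasmid pEGFP-N1 DNA (1500 ng) incubated with compound at 1, 5 and 10 μM in 3 mM NaCl/1 mM sodium phosphate pH 7.4/1 mM EDTA, 2 h at 37 °C. DNA then BamHI-linearized, EtOH-precipitated, denatured in 0.5 N NaOH/10 mM EDTA, run on 0.8% alkaline agarose at 4 °C (18 V, 22 h), stained with ethidium bromide.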

[7] = Cell cycle arrest in human CL141T cells assessed as accumulation at sub-G1 phase at 0.5 x IC50 to 2 x IC50 after 72 hrs by propidium iodide staining-based FACS flow cytometric analysis; format: functional
Summary of the method: (§2)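 CL141T cells treated at 0.5-, 1- and 2-fold IC50 for 24, 48 and 72 h. Cells fixed in ice-cold 70% EtOH, then stained with 4 μg/mL propidium iodide in PBS with 1% Triton X-100 and 0.1 mg/mL RNase A. Phase distribution from flow cytometry DNA histograms; sub-G1 fraction scored as well.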

[8] = Cell cycle arrest in human CL141T cells assessed as accumulation at G2/M phase at 2 x IC50 after 24 hrs by propidium iodide staining-based FACS flow cytometric analysis; format: functional; summary of the method: as §2
[9] = Cell cycle arrest in human CL141T cells assessed as accumulation at G2/M phase at 0.5 x IC50 to 1 x IC50 after 48 to 72 hrs by propidium iodide staining-based FACS flow cytometric analysis; format: functional; summary of the method: as §2
[10] = Cell cycle arrest in human CL141T cells assessed as accumulation at S phase at 3.75 to 15 uM after 24 hrs by propidium iodide staining-based FACS flow cytometric analysis; format: functional; summary of the method: as §2
Mus musculus [11] = test: Toxicity in nude mouse xenografted with human MX1 cells assessed as body weight loss at 35 mg/kg, iv qd administered 4 days measured for 20 days; format: organism-based; parameters: dose 35 mg/kg, route intravenous; conditions: in vivo, 480 h
MX1 [12] = test: Antitumor activity against human MX1 cells xenografted in nude mouse assessed as tumor growth inhibition at 35 mg/kg, iv qd administered 4 days measured on day 20 relative to vehicle-treated control; format: functional; conditions: read-out: TGI
[13] = Resistance factor, ratio of IC50 for human KB-VIN10 cells to IC50 for human KB cells; format: functional
[14] = Cytotoxicity against human HEL299 cells; format: cell-based; conditions: HEL 299
[15] = Cytotoxicity against human CL141T cells after 72 hrs by Alamar blue assay; format: functional, cell-based; summary of the method: as §1
HCT-116 = test: Cytotoxicity against human HCT116 cells after 72 hrs by Alamar blue assay; format: functional, cell-based; conditions: HCT-116, 72 h; summary of the method: as §1
[16] = Cytotoxicity against human OECM1 cells after 72 hrs by Alamar blue assay; format: functional, cell-based; conditions: OECM1, 72 h; summary of the method: as §1
KB = test: Cytotoxicity against human KB cells after 72 hrs by Alamar blue assay
[17] = Cytotoxicity against human KB-VIN10 cells after 72 hrs by Alamar blue assay; conditions: KB-VIN10, 72 h

inhibition [1]: Active
SMILES: CCc1c2c(nc3ccc(OC(=O)N4CCC(N5CCCCC5)CC4)cc13)-c1cc3c(c(=O)n1C2)COC(=O)[C@]3(O)CC [IRINOTECAN]
Activity (Mus musculus [2]): Toxic
Activity (Mus musculus [3]): Toxic
inhibition in vivo at 60 mg/kg (A549): 50%
TGI (HT-29 [4]): inactive
TGI (HT-29 [5]): Active

Activity (Escherichia coli): Active
SMILES: CC(C)NC(=O)OCc1c(COC(=O)NC(C)C)c(-c2ccc(F)cc2)n2c1Cc1c(n(C)c3ccccc13)C2
IC50 (MX1 [6]): 2.19 µM
IC50 (PC-3): 6.71 µM
IC50 (CCRF-CEM): 0.11 µM
Activity [7]: Active
Activity [8]: inactive
Activity [9]: Active
Activity [10]: Active
Activity (Mus musculus [11]): Toxic
inhibition in vivo at 35 mg/kg (MX1 [12]): > 99%
Ratio IC50 [13]: 1.1
IC50 [14]: 25.9 µM
IC50 [15]: 7.46 µM
IC50 (HCT-116): 6.09 µM
IC50 [16]: 6.56 µM
IC50 (KB): 14.2 µM
IC50 [17]: 15.6 µM
